Measurements published in ChEMBL document CHEMBL1152870, “Design and synthesis of novel dihydroquinoline-3-carboxylic acids as HIV-1 integrase inhibitors” (Bioorg Med Chem, 2009).

Columns and labels:
HCT-116 [1] = assay: Cytotoxicity against human HCT116 cells expressing p53 after 72 hrs by MTT assay; format: functional; settings: HCT-116, 72 h
How it was run: (§1)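 HCT116 p53+/+ or p53−/− cells grown as monolayers in RPMI 1640 with 10% FBS and 2 mmol/L L-glutamine at 37 °C, 5% CO2, and used in exponential growth. Cells were seeded, allowed to attach, then exposed continuously to drug for 72 h. DMSO stocks were diluted in medium. MTT (0.5 mg/mL final) was added for 4 h at 37 °C and read at 570 nm. Triplicates; IC50 from log concentration versus % cells killed.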

HCT-116 [2] = assay: Cytotoxicity against p53 deficient human HCT116 cells after 72 hrs by MTT assay; format: functional; settings: HCT-116, 72 h; how it was run: as §1
[3] = molecular target: T1, Human immunodeficiency virus type 1 integrase (Human immunodeficiency virus 1, UniProt Q7ZJM1); assay: Inhibition of HIV1 integrase strand transfer activity by PAGE
[4] = molecular target: T1, Human immunodeficiency virus type 1 integrase; assay: Inhibition of HIV1 integrase 3' processing activity by PAGE

T1 sequence (Q7ZJM1 whole entry): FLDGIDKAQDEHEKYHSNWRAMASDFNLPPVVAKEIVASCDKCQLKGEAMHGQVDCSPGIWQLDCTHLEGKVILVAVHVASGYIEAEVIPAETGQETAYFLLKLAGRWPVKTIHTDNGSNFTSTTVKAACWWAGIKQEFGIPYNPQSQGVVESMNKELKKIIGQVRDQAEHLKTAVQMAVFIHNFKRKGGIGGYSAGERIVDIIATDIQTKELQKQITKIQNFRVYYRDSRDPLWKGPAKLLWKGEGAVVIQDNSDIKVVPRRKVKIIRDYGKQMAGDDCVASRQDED

CCOC(=O)c1c(O)c2cc(OC)ccc2n(C)c1=O
CC50 (HCT-116 [1]): > 10 µM | CC50 (HCT-116 [2]): > 10 µM | IC50 [3]: > 1000 µM | IC50 [4]: > 1000 µM

Cn1c(=O)c(C(=O)O)c(O)c2cc(Cc3ccccc3)ccc21
CC50 (HCT-116 [1]): > 10 µM | CC50 (HCT-116 [2]): > 10 µM | IC50 [3]: 6 µM | IC50 [4]: 45 µM

CCCCCn1c(=O)c(C(=O)Nc2cc([N+](=O)[O-])ccc2O)c(O)c2ccccc21
CC50 (HCT-116 [1]): > 10 µM | CC50 (HCT-116 [2]): > 10 µM | IC50 [3]: 9 µM | IC50 [4]: 9 µM

COc1ccc2c(c1)c(O)c(C(=O)O)c(=O)n2C
CC50 (HCT-116 [1]): > 10 µM | CC50 (HCT-116 [2]): > 10 µM | IC50 [3]: 320 µM | IC50 [4]: 580 µM

Cn1c(=O)c(C(=O)O)c(O)c2cc(Cc3ccc(F)cc3)ccc21
CC50 (HCT-116 [1]): > 10 µM | CC50 (HCT-116 [2]): > 10 µM | IC50 [3]: 0.9 µM | IC50 [4]: 23 µM

Cn1c(=O)c(C(=O)O)c(O)c2cc(Oc3ccccc3)ccc21
CC50 (HCT-116 [1]): > 10 µM | CC50 (HCT-116 [2]): > 10 µM | IC50 [3]: 14 µM | IC50 [4]: 34 µM

CCOC(=O)c1c(O)c2cc(Cc3ccc(F)cc3)ccc2n(C)c1=O
CC50 (HCT-116 [1]): > 10 µM | CC50 (HCT-116 [2]): > 10 µM | IC50 [3]: 220 µM | IC50 [4]: 800 µM

O=C(O)C(=O)CC(=O)c1cccn1Cc1ccc(F)cc1
CC50 (HCT-116 [1]): > 10 µM | CC50 (HCT-116 [2]): > 10 µM

CCCCCn1c(=O)c(C(=O)O)c(O)c2cc(Cc3ccc(F)cc3)ccc21
CC50 (HCT-116 [1]): > 10 µM | CC50 (HCT-116 [2]): > 10 µM | IC50 [3]: 5 µM | IC50 [4]: 92 µM

CCOC(=O)c1c(O)c2cc(Cc3ccccc3)ccc2n(C)c1=O
CC50 (HCT-116 [1]): > 10 µM | CC50 (HCT-116 [2]): > 10 µM | IC50 [3]: 110 µM | IC50 [4]: 275 µM
